Sampled rows, rich in hits. Any-hit rate of the full collection: about 1.9%.
CHRM5 antagonist: human M5 muscarinic receptor antagonists, primary screen, CHO cells, Fluo-8 calcium fluorescence; 360,000 compounds, 0.59% hits; CHO-hM5 cells, ACh EC80; inhibition, % at 3 µM;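 active means inhibition above a per-plate cutoff, the mean of that plate's test compounds plus 3 SD, cut at about 27% in these data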;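 further: 0% = acetylcholine EC80 with DMSO and 100% = DMSO without agonist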
M5 ag: human M5 muscarinic receptor agonists, primary screen, CHO-K1 cells, Fluo-8 calcium fluorescence. Muscarinic acetylcholine receptor M5 (Homo sapiens), P08912. CHO-K1 hM5 cells; 0% DMSO wells, 100% maximal acetylcholine response. activation, % at 3 µM. 360,000 compounds, 0.19% hits. AID 624037, 2012;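 active means activation above the run's mean over test compounds plus 3 SD, cut at about 23% in these data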;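 further: signal is peak over basal fluorescence ratio across the kinetic read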
CHRM4 PAM: human M4 muscarinic receptor positive allosteric modulators, primary screen, CHO-K1 cells, Fluo-8 calcium fluorescence; Muscarinic acetylcholine receptor M4 (Homo sapiens), P08173; CHO-K1 hM4/Gqi5, ACh EC20; 0% = ACh EC20, 100% = maximal ACh; activation, % at 3 µM; 360,000 compounds, 0.4% hits;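 active means activation above its plate's cutoff, the mean activation of sample wells plus 3 SD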
Target sequence (P08173 whole entry, looked up): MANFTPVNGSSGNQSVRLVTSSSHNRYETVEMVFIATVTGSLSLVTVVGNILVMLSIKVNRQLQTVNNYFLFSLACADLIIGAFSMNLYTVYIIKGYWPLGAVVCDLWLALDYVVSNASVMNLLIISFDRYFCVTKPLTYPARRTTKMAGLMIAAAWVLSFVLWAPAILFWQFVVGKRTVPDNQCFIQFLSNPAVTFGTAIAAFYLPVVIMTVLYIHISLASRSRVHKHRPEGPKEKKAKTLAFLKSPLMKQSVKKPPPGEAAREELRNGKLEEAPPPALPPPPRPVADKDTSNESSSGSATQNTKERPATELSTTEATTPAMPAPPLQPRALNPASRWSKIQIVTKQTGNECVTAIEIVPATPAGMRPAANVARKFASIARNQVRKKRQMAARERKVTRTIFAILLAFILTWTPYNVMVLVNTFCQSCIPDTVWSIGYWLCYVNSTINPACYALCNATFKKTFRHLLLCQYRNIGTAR
CHRM4 agonist: human M4 muscarinic receptor agonists, primary screen, CHO-K1 cells, Fluo-8 calcium fluorescence; Muscarinic acetylcholine receptor M4 (Homo sapiens), P08173; activation, % at 3 µM; CHO-K1 hM4/Gqi5; vehicle 0%, full acetylcholine response 100%; 360,000 compounds, 0.14% hits;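 active means activation above the run mean over all test wells plus 3 SD, cut at about 32% in these data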;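 further: peak over basal fluorescence ratio per well then scaled between controls; 0% = DMSO wells and 100% = acetylcholine at EC100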
M5 PAM: human M5 muscarinic receptor positive allosteric modulators, primary screen, CHO-K1 cells, Fluo-8 calcium fluorescence | activation, % at 3 µM | 360,000 compounds, 0.3% hits | AID 624038, 2012 | Muscarinic acetylcholine receptor M5 (Homo sapiens), P08912 | CHO-K1 hM5, ACh EC20 PAM; 0% = ACh EC20, 100% = ACh EC100;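 active means activation above the run cutoff, the mean activation of all test compounds plus 3 SD, cut at about 18% in these data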
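System – CHO-K1 hM5 cells · Compound – 3 µM, single dose · Incubation – compound preincubation 140 s before EC20 acetylcholine addition · Technique – Fluo-8 calcium fluorescence · Measure – Max/basal fluorescence ratio as % of EC20–EC100 ACh window · Benchmarks – low control EC20 acetylcholine (0%), high control EC100 acetylcholine (100%) · Replication – singlicate, one well per test compound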
M4 antag: human M4 muscarinic receptor antagonists, primary screen, CHO cells, Fluo-8 calcium fluorescence; Muscarinic acetylcholine receptor M4 (Homo sapiens), P08173; CHO-hM4 cells, ACh EC80; inhibition, % at 3 µM; 360,000 compounds, 0.73% hits;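 active means inhibition above its plate's cutoff, the mean inhibition of sample wells plus 3 SD, cut at about 27% in these data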;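 further: 0% = acetylcholine EC80 with DMSO and 100% = DMSO without agonist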
* = called active by the depositor.

SMILES	CHRM5 antagonist	M5 ag	CHRM4 PAM	CHRM4 agonist	M5 PAM	M4 antag
Cc1ccc(NC(=O)CN2C(=O)C3CC=C(Cl)CC3C2=O)cc1 (centres undefined)	3	-1	1	1	5	-6
OC(C#CCCN1CCCCC1)(c1ccccc1)c1ccccc1	100*	-20	-17	1	-32	95*
CCN1CCN(C(=S)Nc2ccc3nc4n(c(=O)c3c2)CCCCC4)CC1	1	-1	27*	7	4	-9
CCc1c(C)c2ccc(OCC(=O)N(C)C)c(C)c2oc1=O	-3	1	7	1	-3	-3
CC(NCc1ccc(OCC(N)=O)cc1)C12CC3CC(CC(C3)C1)C2 (centres undefined)	4	-1	-15	1	-3	29*
Cc1cc(C)nc(CCNC(=O)c2cc(COc3c(C)cccc3C)on2)n1	-8	-2	2	4	2	-15
CN1CCN(c2ccccc2NC(=O)C(Cc2ccccc2)n2cccc2)CC1 (centres undefined)	1	-2	-13	6	-3	32*
O=C(Nc1ccc(Cl)c(Cl)c1)Nc1ccc(Br)cc1F	31*	4	-11	12	-14	18
COc1cc(NCc2ccccc2)c2ncn(Cc3ccccc3)c2c1	-24	10	36*	17	22*	-20
CN(C(=O)CSc1nc2ccccc2c(=O)n1-c1ccc(F)cc1)C1CCS(=O)(=O)C1 (centres undefined)	2	0	4	2	3	-2
CN(C(=O)CO/N=C/c1ccc(OC(F)F)cc1)C1CCS(=O)(=O)C1 (centres undefined)	-6	4	1	1	19*	-2
O=C(CSCc1ccc(Cl)cc1)Nc1ccc(O)cc1C(=O)O	-5	10	6	-1	4	3
Cc1[nH]c2ccccc2c1CCNS(=O)(=O)c1ccc(S(N)(=O)=O)cc1	4	-1	16*	2	13	-10
O=C1CSC(=S)N1Nc1ccccc1	13	26*	-2	7	-10	7
Cc1ccc(S(=O)(=O)Oc2ccc(/C=C(/NC(=O)c3ccccc3)C(=O)Nc3ccccc3)cc2)cc1	6	2	-10	3	-6	28*
COc1ccc(OCc2nn3c(-c4cccc(OC)c4)nnc3s2)cc1	-5	-2	21*	2	4	-13
CN1CCN(c2ccccc2NC(=O)c2ccc3c(c2)OCCO3)CC1	7	-5	2	2	-2	-3
CN1C[C@@H](CO)O[C@@H](n2cnc3c(N4CCOCC4)ncnc32)C1	-1	-1	5	0	1	2
O=S1(=O)NC(CC2=CCCCC2)C2CCCCC2O1 (centres undefined)	-8	-11	2	2	-6	-14
CC(C)(C#CCN1CCCCC1)OCCOC(c1ccccc1)c1ccccc1	30*	-8	-42	-4	-19	97*
CC1SC(C)C(=O)N(CC(=O)NC2CCCCC2)C1=O (centres undefined)	5	1	-2	1	-2	7
O=C(CN1C(=O)CCC1=O)Nc1cccc(NC(=O)CN2C(=O)CCC2=O)c1	-2	0	11	1	19*	-10
CC(C)(C)NC(=O)Cn1c(Cl)nc2ccccc21	4	1	-7	1	2	4
COc1ccc(-c2cc(C(=O)OCC(=O)c3cccc([N+](=O)[O-])c3)c3cc(C)ccc3n2)cc1	13	4	23*	3	17	-8
COc1cccc(Nc2ncccc2C(=O)Nc2ccccc2)c1	5	-8	-2	1	19*	-3
CN1CCCC(C#CC(O)(c2ccccc2)c2ccccc2)C1 (centres undefined)	98*	-11	-24	1	-20	74*

Source: PubChem BioAssay
